In ChEMBL document CHEMBL5214983, “New Dual P-Glycoprotein (P-gp) and Human Carbonic Anhydrase XII (hCA XII) Inhibitors as Multidrug Resistance (MDR) Reversers in Cancer Cells” (J Med Chem, 2022):

Assays:
[1] = Stability in human plasma assessed as half-life measured by LC-MS/MS analysis; format: ADME, cell-free
How it was run: (§1)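 Analyte at 1 μM in PBS or in pooled human plasma, incubated at 37 °C for 0, 30, 60 and 120 min, in triplicate. Internal standard verapamil added, mixture centrifuged, supernatant dried and redissolved. Analyte quantified by LC-MS/MS. Half-life taken from the slope of ln(concentration) versus time. Ketoprofen ethyl ester served as plasma activity reference.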

[2] = Stability in PBS measured by LC-MS/MS analysis; format: physicochemical; details: buffer; how it was run: as §1
[3] = target: T1, ATP-dependent translocase ABCB1 (Homo sapiens, UniProt P08183); assay: Inhibition of P-gp in doxorubicin-resistant human HT-29 cells overexpressing P-gp assessed as Vmax at 3 uM in presence of 0 to 100 uM doxorubicin […]; format: cell-based; details: ht-29, 3 µM
T1 sequence (P08183 whole entry): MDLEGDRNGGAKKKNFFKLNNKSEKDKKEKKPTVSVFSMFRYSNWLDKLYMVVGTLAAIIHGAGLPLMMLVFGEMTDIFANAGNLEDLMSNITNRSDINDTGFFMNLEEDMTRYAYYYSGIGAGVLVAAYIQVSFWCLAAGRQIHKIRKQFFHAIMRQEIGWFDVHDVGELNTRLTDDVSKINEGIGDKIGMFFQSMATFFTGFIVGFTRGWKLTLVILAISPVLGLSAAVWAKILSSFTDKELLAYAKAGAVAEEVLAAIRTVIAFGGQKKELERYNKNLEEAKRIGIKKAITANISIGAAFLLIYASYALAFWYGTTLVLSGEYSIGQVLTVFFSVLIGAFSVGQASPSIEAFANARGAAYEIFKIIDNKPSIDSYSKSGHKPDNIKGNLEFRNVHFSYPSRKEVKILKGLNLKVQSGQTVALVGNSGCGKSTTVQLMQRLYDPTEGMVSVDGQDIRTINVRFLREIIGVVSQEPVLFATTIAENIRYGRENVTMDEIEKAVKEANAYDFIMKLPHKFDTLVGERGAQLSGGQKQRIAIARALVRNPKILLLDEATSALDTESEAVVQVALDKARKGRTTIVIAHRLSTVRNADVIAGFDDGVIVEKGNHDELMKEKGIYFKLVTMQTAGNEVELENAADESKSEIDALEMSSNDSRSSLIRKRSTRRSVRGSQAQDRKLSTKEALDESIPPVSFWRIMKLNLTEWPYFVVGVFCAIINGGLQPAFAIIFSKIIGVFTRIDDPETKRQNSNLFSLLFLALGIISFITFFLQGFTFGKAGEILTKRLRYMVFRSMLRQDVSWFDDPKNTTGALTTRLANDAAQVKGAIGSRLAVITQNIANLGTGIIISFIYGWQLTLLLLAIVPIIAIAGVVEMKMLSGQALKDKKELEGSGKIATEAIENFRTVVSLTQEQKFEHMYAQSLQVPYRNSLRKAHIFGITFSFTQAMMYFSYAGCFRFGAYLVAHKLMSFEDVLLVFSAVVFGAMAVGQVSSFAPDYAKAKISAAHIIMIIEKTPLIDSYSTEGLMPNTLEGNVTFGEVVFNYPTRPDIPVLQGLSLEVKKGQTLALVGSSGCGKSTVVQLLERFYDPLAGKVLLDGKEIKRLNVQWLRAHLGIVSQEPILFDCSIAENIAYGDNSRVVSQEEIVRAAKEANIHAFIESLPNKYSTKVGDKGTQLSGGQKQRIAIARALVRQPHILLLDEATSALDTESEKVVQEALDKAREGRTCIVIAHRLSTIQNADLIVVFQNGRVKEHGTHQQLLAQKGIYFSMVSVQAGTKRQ
How it was run: (§2)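 Cells incubated 20 min with 0–100 μM doxorubicin, alone or with compound at 1 or 3 μM. A parallel set was left a further 10 min at 37 °C, then intracellular drug measured. Doxorubicin extruded (nmol/min/mg protein) plotted against initial concentration and fitted to Michaelis–Menten to give Vmax and Km. Mean ± SD.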

[4] = target: T1, ATP-dependent translocase ABCB1; assay: Inhibition of P-gp in doxorubicin-resistant carbonic anhydrase knockout human HT-29 cells overexpressing P-gp assessed as Vmax at 1 uM in presence of 0 to 100 uM doxorubicin […]; format: cell-based; details: ht-29, 1 µM; how it was run: as §2
[5] = target: T1, ATP-dependent translocase ABCB1; assay: Inhibition of P-gp in doxorubicin-resistant carbonic anhydrase knockout human A549 cells overexpressing P-gp assessed as Vmax at 3 uM in presence of 0 to 100 uM doxorubicin […]; format: cell-based; details: a549, 3 µM; how it was run: as §2
[6] = target: T1, ATP-dependent translocase ABCB1; assay: Inhibition of P-gp in human A549 cells overexpressing P-gp assessed as Vmax at 3 uM in presence of 0 to 100 uM doxorubicin […]; format: cell-based; details: a549, 3 µM; how it was run: as §2
[7] = target: T1, ATP-dependent translocase ABCB1; assay: Inhibition of P-gp in doxorubicin-resistant human A549 cells overexpressing P-gp assessed as Vmax at 3 uM in presence of 0 to 100 uM doxorubicin […]; format: cell-based; details: a549, 3 µM; how it was run: as §2
[8] = target: T1, ATP-dependent translocase ABCB1; assay: Inhibition of P-gp in doxorubicin-resistant human HT-29 cells overexpressing P-gp assessed as Vmax at 1 uM in presence of 0 to 100 uM doxorubicin […]; format: cell-based; details: ht-29, 1 µM; how it was run: as §2
[9] = target: T1, ATP-dependent translocase ABCB1; assay: Inhibition of P-gp in doxorubicin-resistant carbonic anhydrase knockout human A549 cells overexpressing P-gp assessed as Vmax at 1 uM in presence of 0 to 100 uM doxorubicin […]; format: cell-based; details: a549, 1 µM; how it was run: as §2
[10] = target: T1, ATP-dependent translocase ABCB1; assay: Inhibition of P-gp in doxorubicin-resistant human A549 cells overexpressing P-gp assessed as increase in doxorubicin retention 1 uM in presence of 5 uM doxorubicin measured after 24 hrs by spectrophotometric method; format: cell-based; details: a549, 24 h
How it was run: (§3)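 Resistant cells (wild-type, P-gp KO or hCA XII KO; KO lines selected with 1 μg/mL puromycin) exposed to 5 μM doxorubicin alone or with test compound at 1 or 3 μM. Cells washed, trypsinized and extracted in ethanol/0.3 N HCl. Doxorubicin fluorescence read at ex 475/em 553 nm and converted to nmol/mg cell protein with a calibration curve. Mean ± SD, n = 3.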

[11] = target: T1, ATP-dependent translocase ABCB1; assay: Inhibition of P-gp in doxorubicin-resistant human HT-29 cells overexpressing P-gp assessed as increase in doxorubicin retention 1 uM in presence of 5 uM doxorubicin measured after 24 hrs by spectrophotometric method; format: cell-based; details: ht-29, 24 h; how it was run: as §3
[12] = target: T1, ATP-dependent translocase ABCB1; assay: Inhibition of P-gp in doxorubicin-resistant human A549 cells overexpressing P-gp assessed as increase in doxorubicin retention 3 uM in presence of 5 uM doxorubicin measured after 24 hrs by spectrophotometric method; format: cell-based; details: a549, 24 h; how it was run: as §3
[13] = target: T1, ATP-dependent translocase ABCB1; assay: Inhibition of P-gp in human A549 cells overexpressing P-gp assessed as Vmax at 1 uM in presence of 0 to 100 uM doxorubicin […]; format: cell-based; details: a549, 1 µM; how it was run: as §2
[14] = target: T1, ATP-dependent translocase ABCB1; assay: Inhibition of P-gp in doxorubicin-resistant human HT-29 cells overexpressing P-gp assessed as increase in doxorubicin retention 3 uM in presence of 5 uM doxorubicin measured after 24 hrs by spectrophotometric method; format: cell-based; details: ht-29, 24 h; how it was run: as §3
[15] = target: T1, ATP-dependent translocase ABCB1; assay: Inhibition of P-gp in human HT-29 cells overexpressing P-gp assessed as Vmax at 1 uM in presence of 0 to 100 uM doxorubicin […]; format: cell-based; details: ht-29, 1 µM; how it was run: as §2
[16] = target: T1, ATP-dependent translocase ABCB1; assay: Inhibition of P-gp in doxorubicin-resistant human A549 cells overexpressing P-gp assessed as Vmax at 1 uM in presence of 0 to 100 uM doxorubicin […]; format: cell-based; details: a549, 1 µM; how it was run: as §2
[17] = target: T1, ATP-dependent translocase ABCB1; assay: Inhibition of P-gp in doxorubicin-resistant carbonic anhydrase knockout human HT-29 cells overexpressing P-gp assessed as Vmax at 3 uM in presence of 0 to 100 uM doxorubicin […]; format: cell-based; details: ht-29, 3 µM; how it was run: as §2
[18] = target: T1, ATP-dependent translocase ABCB1; assay: Inhibition of P-gp in human HT-29 cells overexpressing P-gp assessed as Vmax at 3 uM in presence of 0 to 100 uM doxorubicin […]; format: cell-based; details: ht-29, 3 µM; how it was run: as §2

| Compound | Stability [1] | Stability [2] | other results |
| --- | --- | --- | --- |
| COc1cc(C(=O)OCCCN(CCCCCOC(=O)c2c3ccccc3cc3ccccc23)CCCOc2ccc3ccc(=O)oc3c2)cc(OC)c1OC | Stable | Stable |  |
| COc1cc(C(=O)OCCCN(CCCCCCOC(=O)c2c3ccccc3cc3ccccc23)CCCOc2ccc3ccc(=O)oc3c2)cc(OC)c1OC | Stable | Stable |  |
| COc1cc(/C=C/C(=O)OCCCN(CCCCCCOC(=O)c2c3ccccc3cc3ccccc23)CCCOc2ccc3ccc(=O)oc3c2)cc(OC)c1OC | Stable | Stable |  |
| COc1cc(/C=C/C(=O)OCCCN(CCCCCOC(=O)c2c3ccccc3cc3ccccc23)CCCOc2ccc3ccc(=O)oc3c2)cc(OC)c1OC | Stable | Stable |  |
| COc1cc(C(=O)OCCCCCN(CCCOC(=O)c2c3ccccc3cc3ccccc23)CCCOc2ccc3ccc(=O)oc3c2)cc(OC)c1OC | Stable | Stable |  |
| O=C(OCCCCCCN(CCCOC(=O)c1c2ccccc2cc2ccccc12)CCCOc1ccc2ccc(=O)oc2c1)c1c2ccccc2cc2ccccc12 | Stable | Stable |  |
| COc1cc(/C=C/C(=O)OCCCCCN(CCCOC(=O)/C=C/c2cc(OC)c(OC)c(OC)c2)CCCOc2ccc3ccc(=O)oc3c2)cc(OC)c1OC | Stable | Stable |  |
| O=C(OCCCCCN(CCCOC(=O)c1c2ccccc2cc2ccccc12)CCCOc1ccc2ccc(=O)oc2c1)c1c2ccccc2cc2ccccc12 | Stable | Stable |  |
| COc1cc(/C=C/C(=O)OCCCCCCN(CCCOC(=O)/C=C/c2cc(OC)c(OC)c(OC)c2)CCCOc2ccc3ccc(=O)oc3c2)cc(OC)c1OC | Stable | Stable |  |
| COc1cc(/C=C/C(=O)OCCCN(CCCCCCCOC(=O)c2cc(OC)c(OC)c(OC)c2)CCCOc2ccc3ccc(=O)oc3c2)cc(OC)c1OC | Stable | Stable |  |
| COc1cc(/C=C/C(=O)OCCCCCCN(CCCOC(=O)c2c3ccccc3cc3ccccc23)CCCOc2ccc3ccc(=O)oc3c2)cc(OC)c1OC | Stable | Stable |  |
| COc1cc(/C=C/C(=O)OCCCCCCCN(CCCOC(=O)c2cc(OC)c(OC)c(OC)c2)CCCOc2ccc3ccc(=O)oc3c2)cc(OC)c1OC | Stable | Stable |  |
| COc1cc(C(=O)OCCCCCCCN(CCCOC(=O)c2c3ccccc3cc3ccccc23)CCCOc2ccc3ccc(=O)oc3c2)cc(OC)c1OC | Stable | Stable |  |
| COc1cc(/C=C/C(=O)OCCCCCCCN(CCCOC(=O)c2c3ccccc3cc3ccccc23)CCCOc2ccc3ccc(=O)oc3c2)cc(OC)c1OC | Stable | Stable |  |
| COc1cc(C(=O)OCCCCCCN(CCCOC(=O)c2cc(OC)c(OC)c(OC)c2)CCCOc2ccc3ccc(=O)oc3c2)cc(OC)c1OC | Stable | Stable | Vmax [3]: 3.8 µmol/min; Vmax [4]: 4.27 µmol/min; Vmax [5]: 2.92 µmol/min; Vmax [6]: 2.41 µmol/min; Vmax [7]: 4.14 µmol/min; Vmax [8]: 4.73 µmol/min; Vmax [9]: 3.6 µmol/min; inhibition (INH) [10]: Active; inhibition (INH) [11]: Active; inhibition (INH) [12]: Active; Vmax [13]: 2.43 µmol/min; inhibition (INH) [14]: Active; Vmax [15]: 3.21 µmol/min; Vmax [16]: 5.27 µmol/min; Vmax [17]: 3.45 µmol/min; Vmax [18]: 3.28 µmol/min |
| COc1cc(/C=C/C(=O)OCCCCCN(CCCOC(=O)c2cc(OC)c(OC)c(OC)c2)CCCOc2ccc3ccc(=O)oc3c2)cc(OC)c1OC | Stable | Stable |  |
| COc1cc(/C=C/C(=O)OCCCCCN(CCCOC(=O)c2c3ccccc3cc3ccccc23)CCCOc2ccc3ccc(=O)oc3c2)cc(OC)c1OC | Stable | Stable |  |
| O=C(OCCCCCCCN(CCCOC(=O)c1c2ccccc2cc2ccccc12)CCCOc1ccc2ccc(=O)oc2c1)c1c2ccccc2cc2ccccc12 | Stable | Stable |  |
| COc1cc(/C=C/C(=O)OCCCCCCCN(CCCOC(=O)/C=C/c2cc(OC)c(OC)c(OC)c2)CCCOc2ccc3ccc(=O)oc3c2)cc(OC)c1OC | Stable | Stable |  |
| COc1cc(C(=O)OCCCCCCCN(CCCOC(=O)c2cc(OC)c(OC)c(OC)c2)CCCOc2ccc3ccc(=O)oc3c2)cc(OC)c1OC | Stable | Stable |  |
| COc1cc(/C=C/C(=O)OCCCN(CCCCCCOC(=O)c2cc(OC)c(OC)c(OC)c2)CCCOc2ccc3ccc(=O)oc3c2)cc(OC)c1OC | Stable | Stable |  |
| COc1cc(C(=O)OCCCN(CCCCCCCOC(=O)c2c3ccccc3cc3ccccc23)CCCOc2ccc3ccc(=O)oc3c2)cc(OC)c1OC | Stable | Stable |  |
| COc1cc(/C=C/C(=O)OCCCN(CCCCCCCOC(=O)c2c3ccccc3cc3ccccc23)CCCOc2ccc3ccc(=O)oc3c2)cc(OC)c1OC | Stable | Stable |  |
| COc1cc(/C=C/C(=O)OCCCN(CCCCCOC(=O)c2cc(OC)c(OC)c(OC)c2)CCCOc2ccc3ccc(=O)oc3c2)cc(OC)c1OC | Stable | Stable |  |
| COc1cc(C(=O)OCCCCCN(CCCOC(=O)c2cc(OC)c(OC)c(OC)c2)CCCOc2ccc3ccc(=O)oc3c2)cc(OC)c1OC | Stable | Stable | Vmax [3]: 3.21 µmol/min; Vmax [4]: 4.3 µmol/min; Vmax [5]: 2.74 µmol/min; Vmax [6]: 2.35 µmol/min; Vmax [7]: 3.98 µmol/min; Vmax [8]: 5.3 µmol/min; Vmax [9]: 3.75 µmol/min; inhibition (INH) [10]: Active; inhibition (INH) [11]: Active; inhibition (INH) [12]: Active; Vmax [13]: 2.36 µmol/min; inhibition (INH) [14]: Active; Vmax [15]: 3.29 µmol/min; Vmax [16]: 5.1 µmol/min; Vmax [17]: 3.22 µmol/min; Vmax [18]: 3.12 µmol/min |
| COc1cc(C(=O)OCCCCCCN(CCCOC(=O)c2c3ccccc3cc3ccccc23)CCCOc2ccc3ccc(=O)oc3c2)cc(OC)c1OC | Stable | Stable |  |
| COc1cc(/C=C/C(=O)OCCCCCCN(CCCOC(=O)c2cc(OC)c(OC)c(OC)c2)CCCOc2ccc3ccc(=O)oc3c2)cc(OC)c1OC | Stable | Stable |  |
